Measured values published in ChEMBL document CHEMBL1133978, “Potent peptide alpha-ketohydroxamate inhibitors of recombinant human calpain I” (Bioorg Med Chem Lett, 2001).

What follows are compounds tested on MOLT-4 (assay: Inhibition of cell permeability by measuring the spectrin breakdown product in intact MOLT-4 cells). Conditions: Homo sapiens.
Format: functional, cell-based
Summary of the method: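 Intact MOLT-4 cells (human leukemia T-cell line) had calpain activated with ionomycin. Cell permeability was read as inhibition of the spectrin breakdown product. Potency is reported as IC50.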

| Structure (SMILES) | IC50 [nM] |
| --- | --- |
| CCONC(=O)C(=O)[C@H](Cc1ccccc1)NC(=O)[C@H](CC(C)C)NC(=O)OCc1ccccc1 | 1100 |
| CC(C)C[C@H](NC(=O)OCc1ccccc1)C(=O)N[C@@H](Cc1ccccc1)C(=O)C(=O)NOC(C)(C)C | 3900 |
| CONC(=O)C(=O)[C@H](Cc1ccccc1)NC(=O)[C@H](CC(C)C)NC(=O)OCc1ccccc1 | 900 |
| CC(C)C[C@H](NC(=O)OCc1ccccc1)C(=O)N[C@@H](Cc1ccccc1)C(=O)C(=O)NOCc1c(F)c(F)c(F)c(F)c1F | 2900 |

Now from value to compound:

| IC50 [nM] | Structure (SMILES) |
| --- | --- |
| 900 | CS(=O)(=O)N[C@H](COCc1ccccc1)C(=O)N[C@@H](Cc1ccccc1)C(=O)C(=O)NOCc1ccccc1 |
| 600 | CC(C)C[C@H](NC(=O)OCc1ccccc1)C(=O)N[C@@H](Cc1ccccc1)C(=O)C(=O)NOCc1ccccc1 |
| 600 | CC(C)[C@@H](NC(=O)OCc1ccccc1)C(=O)N[C@@H](Cc1ccccc1)C(=O)C(=O)NOCc1ccccc1 |
| 500 | CCCC[C@H](NC(=O)[C@@H](NC(=O)OCc1ccccc1)C(C)C)C(=O)C(=O)NOCc1ccccc1 |
| 200 | CC(C)C[C@H](NC(=O)OCc1ccccc1)C(=O)N[C@@H](CC(C)C)C(=O)N[C@@H](Cc1ccccc1)C(=O)C(=O)NOCc1ccccc1 |
| 200 | CONC(=O)C(=O)[C@H](Cc1ccccc1)NC(=O)[C@H](CC(C)C)NC(=O)[C@H](CC(C)C)NC(=O)OCc1ccccc1 |

What follows are compounds tested on MOLT-4 (assay: Compound was tested for inhibition of cell permeability by measuring the spectrin breakdown product in intact MOLT-4 cells at 1 uM). Conditions: Homo sapiens.
Format: functional
Summary of the method: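 In intact MOLT-4 human leukemia T cells, calpain was activated by ionomycin. Spectrin breakdown product was measured, and inhibition is given as percent at a single 1 μM test concentration.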

| Structure (SMILES) | inhibition at 1 µM [%] |
| --- | --- |
| CC(C)C[C@H](NC(=O)OCc1ccccc1)C(=O)N[C@@H](Cc1ccccc1)C(=O)C(=O)NOC1CCC(C)CC1 (stereo partly specified) | 26 |
